Test results as given in paper PMC7047882 (Archives of biochemistry and biophysics, 2019).
Like-named read-outs stand apart in the source and are kept apart here.

Tests used:
bovine brain tubulin [1] = biological target: T1, bovine brain tubulin (Bos taurus, UniProt P81947+Q6B856); assay: biochemical; assay type: binding; conditions: for inhibition at 30 µM: pH 6.9, read-out: Effect on DZA binding (% inhibition ± SE)
cultured cancer cells = conditions: cited from earlier work
bovine brain tubulin [2] = biological target: T1, bovine brain tubulin; assay: Turbidity development; assay type: biochemical
Outline: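 Electrophoretically homogeneous bovine brain tubulin, without the gel-filtration step used for the binding studies. Reactions were run in glass vessels in 0.1 M Mes, brought to pH 6.5 or 6.9 with NaOH, with MgCl2 (for example 2 mM, 22 °C). Test compounds were added from dimethyl sulfoxide stocks, with the same dimethyl sulfoxide concentration in controls. The read-out was turbidity development.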

bovine brain tubulin [3] = biological target: T1, bovine brain tubulin; assay: Recovery of compound-induced aberrant tubulin polymer by centrifugation; assay type: biochemical; conditions: for tubulin recovery by centrifugation (in words): pH 6.9, 2 mM MgCl2, 22 °C
Outline: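 Electrophoretically homogeneous bovine brain tubulin, without gel filtration, was used. Reaction mixtures contained 0.1 M Mes (pH 6.9 or 6.5, adjusted with NaOH) with 2 mM MgCl₂ at 22 °C. The test compound was added from dimethyl sulfoxide stocks, and controls received equal dimethyl sulfoxide. Reactions were run in glass vessels, and aberrant polymer was harvested by centrifugation and read as tubulin in pellets.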

tubulin [4] = conditions: cited from earlier work
tubulin [5] = conditions: cited from earlier work; remark: listed apart in the source
tubulin [6] = conditions: cited from earlier work; remark: listed apart in the source

T1 sequence (Q6B856 whole entry): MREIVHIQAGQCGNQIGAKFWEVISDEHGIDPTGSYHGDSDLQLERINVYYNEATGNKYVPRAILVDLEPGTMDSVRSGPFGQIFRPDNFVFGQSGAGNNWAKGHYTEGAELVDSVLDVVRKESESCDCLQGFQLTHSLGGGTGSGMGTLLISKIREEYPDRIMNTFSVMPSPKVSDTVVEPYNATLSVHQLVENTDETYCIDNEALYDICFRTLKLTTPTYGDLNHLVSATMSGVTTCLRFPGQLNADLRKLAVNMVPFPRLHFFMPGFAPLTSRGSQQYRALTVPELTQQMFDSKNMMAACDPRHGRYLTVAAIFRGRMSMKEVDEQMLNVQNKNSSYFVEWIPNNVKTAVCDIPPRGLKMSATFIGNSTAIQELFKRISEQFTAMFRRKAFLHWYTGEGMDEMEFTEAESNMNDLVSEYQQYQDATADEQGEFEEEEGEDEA
T1 sequence (P81947 whole entry): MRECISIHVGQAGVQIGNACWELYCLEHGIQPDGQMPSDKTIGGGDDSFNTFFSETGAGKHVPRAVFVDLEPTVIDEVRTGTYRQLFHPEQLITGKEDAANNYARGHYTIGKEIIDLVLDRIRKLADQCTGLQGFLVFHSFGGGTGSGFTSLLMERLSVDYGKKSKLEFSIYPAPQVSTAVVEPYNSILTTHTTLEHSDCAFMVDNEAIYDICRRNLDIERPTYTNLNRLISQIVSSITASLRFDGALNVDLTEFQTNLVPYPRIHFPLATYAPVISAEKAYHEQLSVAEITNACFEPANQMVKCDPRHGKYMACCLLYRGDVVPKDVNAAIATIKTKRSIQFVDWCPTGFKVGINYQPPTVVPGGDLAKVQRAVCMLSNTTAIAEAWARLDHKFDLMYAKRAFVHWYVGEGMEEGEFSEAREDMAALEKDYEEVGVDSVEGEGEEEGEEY

Work on COc1ccc(/C=C\c2cc(OC)c(OC)c(OC)c2)cc1O [Combretastatin A-4, combretastatin A-4] yielded an inhibition at 30 µM (bovine brain tubulin [1]) of 17 ± 3%.
For COc1ccc(C[C@H]2NC(=O)/C=C/C[C@@H]([C@H](C)[C@H]3O[C@@H]3c3ccccc3)OC(=O)[C@H](CC(C)C)OC(=O)[C@H](C)CNC2=O)cc1Cl [Cryptophycin 1, cryptophycin 1], the “maximal inhibition of [^3H]DZA binding” value (bovine brain tubulin [1]; preincubated tubulin, near maximal with 3 μM compound) is listed as 50-60%, the “IC50 values for cultured cancer cells (in words)” value (cultured cancer cells) is listed as “picomolar” and the “turbidity development (in words)” value (bovine brain tubulin [2]; most conditions examined) is listed as “little turbidity development”.
For CC[C@H](C)[C@@H]([C@@H](CC(=O)N1CCC[C@H]1[C@H](OC)[C@@H](C)C(=O)N[C@@H](Cc1ccccc1)c1nccs1)OC)N(C)C(=O)[C@@H](NC(=O)[C@H](C(C)C)N(C)C)C(C)C [D10, dolastatin 10], the “inhibition of [^3H]DZA binding to tubulin (in words)” value (bovine brain tubulin [1]; without a tubulin preincubation) was “inhibition was negligible”, the “tubulin recovery by centrifugation (in words)” value (shortened to “tubulin recovery”) (bovine brain tubulin [3]; 10 and 20 μM compound) was “even larger amounts” and the “turbidity development (in words)” value (bovine brain tubulin [2]; all conditions examined) was “Extensive turbidity development”.
For CC(C)[C@H](O)C(=O)N[C@H]1Cc2ccc3c(c2)[C@]24C5=C(N=C(O5)[C@H](C(C)C)NC1=O)c1nc(Cl)c(o1)-c1c(Cl)[nH]c5cccc(c15)-c1cccc2c1N[C@@H]4O3 [DZA, diazonamide A], the “inhibition of [^3H]DZA binding to tubulin (in words)” value (bovine brain tubulin [1]) is listed as “no inhibition of binding”, the “inhibition of tubulin assembly (in words)” value (tubulin [4]) is listed as “potent inhibitor” and the “inhibition of binding of [^3H]D10 to tubulin (in words)” value (tubulin [5]) is listed as “no inhibition”. The “inhibition of binding of [^3H]vinblastine to tubulin (in words)” value (tubulin [6]) was “no inhibition”, the “tubulin recovery” value (bovine brain tubulin [3]; 10 and 20 μM compound) was “large amounts” and the “tubulin recovered in pellets (in words)” value (bovine brain tubulin [3]; pH 6.5, 2 mM MgCl2, 22 °C) was “almost all the tubulin”. The “turbidity development (in words)” value (bovine brain tubulin [2]; 0.1 M Mes (pH 6.5), 2 mM MgCl2, 22 °C) was “differed little from that with D10”.
With CN[C@H](C(=O)N[C@H](C(=O)N(C)[C@H](/C=C(\C)C(=O)O)C(C)C)C(C)(C)C)C(C)(C)c1cn(C)c2ccccc12 [Hemiasterlin, hemiasterlin] the inhibition at 30 µM (bovine brain tubulin [1]) was 43 ± 3% and the “tubulin recovery” value (bovine brain tubulin [3]; 20 μM compound) was “a moderate amount”.
COc1cc2cc(c1Cl)N(C)C(=O)C[C@H](OC(=O)[C@H](C)N(C)C(C)=O)[C@]1(C)O[C@H]1[C@H](C)[C@@H]1C[C@@](O)(NC(=O)O1)[C@H](OC)/C=C/C=C(\C)C2 [Maytansine, maytansine] gave an inhibition at 30 µM (bovine brain tubulin [1]) of 9.2 ± 6%.
In the case of CC[C@]1(O)C[C@@H]2CN(CCc3c([nH]c4ccccc34)[C@@](C(=O)OC)(c3cc4c(cc3OC)N(C)[C@H]3[C@@](O)(C(=O)OC)[C@H](OC(C)=O)[C@]5(CC)C=CCN6CC[C@]43[C@@H]65)C2)C1 [Vinblastine, vinblastine], the “inhibition of [^3H]DZA binding to tubulin (in words)” value (bovine brain tubulin [1]) is reported as “absolutely no inhibitory effect”, the “Effect on DZA binding (% enhancement ± SE; indicated by E before the value)” value (bovine brain tubulin [1]; pH 6.9) is reported as “E 11 ± 5%” and the “tubulin recovery” value (bovine brain tubulin [3]; 20 μM compound) is reported as “even larger amounts”.
